Screening data from PubChem.
Measles CPE: protection of cells from measles virus; Measles virus-infected cells, CPE protection, absorbance; protection (pct of control), % at 4 µM; hit rate 1.5% among 140,000; in the data active = protection mostly above about 24%, no sharp cut-off; inactive = mostly below about 26%
NPY Y2 blocker: blocks the human neuropeptide Y Y2 receptor | inhibition, % at 2.7 µM | P49146 | AID 793 | NPY-Y2 expressing cells, antagonist mode | hit rate 0.99% among 140,000; in the data active = inhibition above about 17%
Rad51 HR inh: Rad51 (human) homologous recombination inhibition | inhibition, % at 10 µM | hRad51 DNA strand exchange, fluorescence dequenching | AID 1385 | Q06609 | hit rate 0.085% among 200,000;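 active = inhibition above 40% at the single screening dose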
Target sequence (Q06609 whole entry, looked up): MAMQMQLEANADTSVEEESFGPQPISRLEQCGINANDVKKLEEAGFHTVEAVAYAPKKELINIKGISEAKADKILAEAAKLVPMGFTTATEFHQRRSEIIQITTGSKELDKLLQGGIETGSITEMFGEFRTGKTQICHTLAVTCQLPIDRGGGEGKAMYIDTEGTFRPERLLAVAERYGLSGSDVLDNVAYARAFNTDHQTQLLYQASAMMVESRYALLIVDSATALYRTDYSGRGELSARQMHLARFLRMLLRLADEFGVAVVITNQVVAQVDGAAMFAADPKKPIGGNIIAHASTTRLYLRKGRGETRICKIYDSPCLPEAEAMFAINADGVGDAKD
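material = hRad51 filaments on single-stranded DNA | reagent = Donor/quencher-labelled 47-bp dsDNA substrate | compound = 10 µM final, single point | schedule = strand-exchange reaction 15 min at room temperature | measured by = fluorescein emission 520 nm, excitation 485 nm | read-out basis = % inhibition versus plate control and blank means | benchmarks = plate controls and plate blanks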
NPY2 pot ag: human NPY-Y2 potentiation or agonism, primary screen. P49146. cells expressing NPY-Y2, potentiator/agonist read-out. activation, % at 3.6 µM. hit rate 0.45% among 220,000; in the data active = activation above about 27%;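 note: cells stimulated with NPY near EC25 plus isoproterenol at EC100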
NPY-Y1 antag: NPY-Y1 (human) receptor antagonism; P25929; HEK293-CNG Y1 cells, membrane potential fluorescence; NPY at EC95, then isoproterenol; inhibition, % at 3.6 µM; hit rate 1% among 200,000; AID 1040;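 active = inhibition above the campaign mean inhibition of all tested compounds plus 3 SD, cut at about 20% in these data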
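Assay system: HEK293 Y1/CNG channel cell line; Doses: single compound dose of 3.6 µM, 0.4% DMSO; Timing: dye 3 h, compound 60 min room temperature, stimulation 45 min; Technique: Membrane-potential fluorescent dye readout; Measure: % inhibition of NPY effect.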
NPY1 pot ag: potentiates or activates human NPY-Y1 receptor | NPY-Y1 expressing cells, potentiator/agonist activation | activation, % at 3.6 µM | P25929 | hit rate 0.37% among 220,000; in the data active = activation above about 33%, passing the limit was not always enough;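 note: cells stimulated with NPY at EC10 then isoproterenol at EC100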
Numbers stand for hits; . = inactive; / = not tested or not shown. Rows were chosen to be rich in hits. Some 2.8% of all compounds tested hit in one or more screens of this group.

SMILES	Measles CPE	NPY Y2 blocker	Rad51 HR inh	NPY2 pot ag	NPY-Y1 antag	NPY1 pot ag
Cc1cc(SCC(=O)Nc2cccc(S(=O)(=O)NC3=NCCCCC3)c2)c(C)cc1Br	28	.	/	.	.	.
COc1ccc(CN2C(=O)c3ccccc3C2C(=O)NCCc2ccccc2)c(OC)c1 (centres undefined)	/	/	.	.	.	.
COc1cccc(C2CC(c3ccc(C)cc3)Nc3nc(N)nn32)c1 (centres undefined)	40	.	.	.	.	.
CC(=O)c1ccc(S(=O)(=O)Nc2ccc(-c3cn4c(n3)SCC4)cc2)cc1	/	/	.	.	.	.
CCCn1nc2cc(C(=O)NCc3ccc(C)cc3)ccc2c1OCC	84	.	.	.	.	.
COc1ccccc1/C=C(/C#N)C(=O)O	/	/	/	.	/	.
CCc1ccc(C(=O)NC(C(=O)O)C(C)C)cc1 (centres undefined)	38	.	.	.	.	.
S=c1[nH]nc(Nc2cccc3ccccc23)s1	/	/	.	.	/	.
O=C(CN1C(=O)CCC1=O)c1ccc(-c2ccccc2)cc1	33	.	.	.	.	.
O=C(C1CCN(S(=O)(=O)c2ccccc2F)CC1)N1CCc2ccccc2C1	/	/	.	.	.	.
O=C(OC1C2CCC1C1CN(CCc3ccccc3)CC12)c1ccccc1 (centres undefined)	.	42	/	.	44	.
COC(=O)c1sc(N)c(C(=O)OC)c1CSc1nc2sc3c(c2c(=O)n1C)CCC3	.	.	.	.	.	.
Nc1nc(SCC(=O)N2N=C(c3ccc(Cl)cc3)CC2c2ccco2)n[nH]1 (centres undefined)	/	/	.	.	/	.
CCn1c(SCc2ccc(C#N)cc2)nnc1-c1cccc(Cl)c1	.	.	.	.	.	.
Cc1noc(C)c1C(=O)NCCCc1ccccc1	38	.	.	.	.	.
COc1cccc(C2C(C(=O)c3cccs3)=C(O)C(=O)N2c2cc(C)on2)c1 (centres undefined)	37	.	.	.	.	.
CCCn1nnnc1NC(=O)COc1ccc(Cl)c(C)c1	.	.	.	.	.	.
COc1ccc(F)cc1C(=O)C1CCCN(Cc2ccc(Sc3nncn3C)o2)C1 (centres undefined)	/	/	.	.	.	.
COc1cnc(SCC(=O)O)[nH]c1=O	.	.	.	.	.	.
CCOC(=O)c1cnc2ccc(C(=O)OC)cc2c1Nc1ccc2c(c1)OCCO2	.	.	.	.	.	.
c1ccc(CN2CCN(c3nc(NCc4ccco4)c4ccccc4n3)CC2)cc1	.	28	/	.	31	.
O=c1c2ccccc2nc(SCc2cc(F)ccc2F)n1C1CCCC1	31	.	.	.	.	.
OCCN1CCN(c2nc(NCc3ccco3)c3ccccc3n2)CC1	.	.	.	.	.	.
COc1ccc(C(CNC(=O)c2cccc(N(C)C)c2)N2CCCC2)cc1 (centres undefined)	/	.	.	.	.	.
O=C(Nc1cccc(C(F)(F)F)c1)c1cc(-c2cccs2)on1	66.7	.	.	.	.	.
SMILES	Measles CPE	NPY Y2 blocker	Rad51 HR inh	NPY2 pot ag	NPY-Y1 antag	NPY1 pot ag
CCS(=O)(=O)N1CCC(C(=O)N2CCN(Cc3ccccc3)CC2)CC1	/	/	.	.	.	.
Cc1cccc2c(=O)cc(C)n(Cc3ccccc3)c12	35.9	.	.	.	.	.
CN1CCN(c2nc(-c3ccco3)cc(C(F)(F)F)n2)CC1	.	.	.	.	.	.
Cn1cc([C@@H]2C[C@H]3CN(Cc4cccc(Cl)c4)C(=O)[C@]34CCCN24)c(-c2ccccc2)n1	/	/	.	.	.	.
O=C(OCCN1C(=O)c2ccccc2C1=O)c1cc(=O)[nH]c2ccccc12	.	.	.	.	.	.
O=C(NC(=S)Nc1ccc(CN2CCCCC2)cc1)c1ccco1	/	/	.	.	.	.
COC(=O)C[N+](C)(C)CC#Cc1ccccc1	.	.	.	.	.	.
Cc1nn(Cc2cccc(C(=O)NCC(C)C)c2)c(C)c1Br	27	.	.	.	.	.
O=C(CCN1C(=O)c2ccccc2S1(=O)=O)Nc1nc2c(s1)CCCC2	23.9	.	.	.	.	.
Cc1ccc(OCC(O)CN2CCN(c3ccccc3)CC2)cc1 (centres undefined)	.	.	.	.	.	.
CCc1c(C)sc(NC(=O)C2CC2c2ccccc2)c1C(N)=O (centres undefined)	38	.	.	.	.	.
COc1ccccc1Oc1cc(C#N)c(C#N)cc1-n1nnc2ccccc21	.	19	/	.	46	.
CC(Sc1nc(NCc2ccccc2)nc(N(C)C)n1)C(=O)Nc1ccccc1 (centres undefined)	.	.	.	.	.	.
COc1ccc(-n2c(C)n[nH]c2=O)cc1	68	.	.	.	.	.
CCC(C)(C)NC(=O)C(c1ccccc1F)N(Cc1ccco1)C(=O)Cn1nnc2ccccc21 (centres undefined)	.	73	.	.	96	.
OC(COc1ccc2c(c1)CCC2)Cn1cnc2ccccc21 (centres undefined)	.	.	128	.	.	.
O=C(Nc1cnn(Cc2ccccc2)c1)NC12CC3CC(CC(C3)C1)C2	23	.	.	.	.	.
N=c1n(CCO)c2ccccc2n1Cc1ccc(Cl)cc1	.	.	.	.	.	.
O=[N+]([O-])c1cc(-n2cccc2)ccc1N1CCOCC1	/	/	.	.	.	.
Cc1cc(C(=O)COc2ccccc2Cl)c(C)n1-c1ccc2c(c1)OCO2	33	.	.	.	.	.
Cc1ccc(OCCN2CCN(c3nc(NCc4ccco4)c4ccccc4n3)CC2)cc1	.	30	/	.	34	.
COc1cccc(C2CC(c3ccc(C)cc3)n3nc(N)nc3N2)c1 (centres undefined)	.	.	.	.	.	.
CC(=O)Nc1ccc(Nc2c([N+](=O)[O-])c(=O)n(-c3ccccc3)c3ccccc23)cc1	/	/	.	.	.	.
COC(=O)CSc1nnc(-c2ccc(S(=O)(=O)N3CCCCC3)cc2)o1	.	.	.	42	.	63
CCOC(=O)c1nn(-c2ccccc2)c(C#N)c1N	/	/	.	.	.	.
COC(=O)c1sc(=S)n(-c2ccccc2OC)c1N	44	.	.	.	.	.
Cc1c(NC(=O)C2CCN(S(=O)(=O)c3ccc(Cl)cc3)CC2)c(=O)n(-c2ccccc2)n1C	62	.	.	.	.	.
COc1ccc(Cc2nnc(NC(=O)CSc3ccc(C)cc3)s2)cc1OC	.	.	.	.	21.5	.
